# Data published in ChEMBL document CHEMBL1129933, “Tyrosine kinase inhibitors. 6. Structure-activity relationships among N- and 3-substituted 2,2'-diselenobis(1H-indoles) for inhibition of protein tyrosine kinases and comparative in vitro and in vivo studies against selected sulfur congeners” (J Med Chem, 1997).
# Key:
# MCF7 [1] = experiment: In vivo activity against human MCF-7 xenograft, weight change after 12.0 mg/kg ip dose for 5-11 days; assay type: functional; conditions: route intraperitoneal
# How it was run: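 MCF-7 breast carcinoma xenografts were serially passaged in nude mice (NCr nu/nu) and implanted in randomized 18-22 g mice on day 0. Dosing was ip bolus, either daily or q4h ×3 daily, with vehicle of distilled H2O or 10% DMA in 50 mM lactic acid buffer, pH 4.0. Weight change was taken as the maximum treatment-related loss.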
# [2] = Inhibition of protein synthesis; assay type: functional
# How it was run: (§1)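 Log-phase cells were drug-treated for 2 h, then exposed for 2 h to 1 µM [methyl-3H]thymidine (DNA), [5-3H]uridine (RNA) or (S)-[4,5-3H]leucine (protein), each at 1 µCi/nmol. Cells were trypsinized into ice-cold 15% TCA, and precipitates were collected on glass-fibre filters, washed, and counted by scintillation.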
# [3] = biological target: T1, Epidermal growth factor receptor (Homo sapiens, UniProt P00533); experiment: Inhibition of epidermal growth factor receptor (EGFr) using ATP substrate
# T1 sequence (P00533 whole entry): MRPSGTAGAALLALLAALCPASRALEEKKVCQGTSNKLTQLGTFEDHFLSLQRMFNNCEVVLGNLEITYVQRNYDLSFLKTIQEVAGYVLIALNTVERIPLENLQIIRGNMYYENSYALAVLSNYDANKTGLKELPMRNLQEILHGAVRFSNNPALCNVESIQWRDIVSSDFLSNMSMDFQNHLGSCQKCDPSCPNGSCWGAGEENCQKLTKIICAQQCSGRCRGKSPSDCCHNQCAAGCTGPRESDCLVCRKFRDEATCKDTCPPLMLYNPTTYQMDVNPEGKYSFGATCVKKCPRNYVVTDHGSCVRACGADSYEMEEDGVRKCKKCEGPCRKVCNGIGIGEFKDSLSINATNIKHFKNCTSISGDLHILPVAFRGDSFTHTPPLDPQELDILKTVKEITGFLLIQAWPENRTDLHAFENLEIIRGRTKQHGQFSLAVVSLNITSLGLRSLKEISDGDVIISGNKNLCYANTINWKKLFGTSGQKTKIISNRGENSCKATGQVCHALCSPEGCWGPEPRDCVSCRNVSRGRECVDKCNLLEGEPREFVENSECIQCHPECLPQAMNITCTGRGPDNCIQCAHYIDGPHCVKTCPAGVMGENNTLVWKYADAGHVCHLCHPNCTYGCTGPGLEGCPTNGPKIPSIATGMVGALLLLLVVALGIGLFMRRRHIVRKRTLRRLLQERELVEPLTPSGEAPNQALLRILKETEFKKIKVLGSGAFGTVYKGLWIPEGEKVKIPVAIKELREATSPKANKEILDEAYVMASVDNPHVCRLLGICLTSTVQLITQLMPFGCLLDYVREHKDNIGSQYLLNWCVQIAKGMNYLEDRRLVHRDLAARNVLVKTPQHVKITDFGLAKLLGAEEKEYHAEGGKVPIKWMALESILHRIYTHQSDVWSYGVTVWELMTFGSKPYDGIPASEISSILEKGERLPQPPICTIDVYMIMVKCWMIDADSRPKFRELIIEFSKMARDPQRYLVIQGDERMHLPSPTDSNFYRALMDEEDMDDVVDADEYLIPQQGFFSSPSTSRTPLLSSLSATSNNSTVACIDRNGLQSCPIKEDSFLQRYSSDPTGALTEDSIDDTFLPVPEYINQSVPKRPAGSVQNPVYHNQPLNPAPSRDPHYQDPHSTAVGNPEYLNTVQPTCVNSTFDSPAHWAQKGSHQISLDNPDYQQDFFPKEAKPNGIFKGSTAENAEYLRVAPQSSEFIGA
# How it was run: (§2)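 EGFr came from membrane vesicles shed by human A431 carcinoma cells. Activity was measured as 32P-phosphate transfer from ATP into a TCA-precipitable glutamate/tyrosine (4:1) random copolymer. ATP or peptide polymer substrate was varied. Ki was obtained by nonlinear regression with Cleland's equations, comparing slope and intercept determinations to assign the inhibition type.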
# [4] = biological target: Platelet-derived growth factor receptor beta (Mus musculus, UniProt P05622); experiment: Inhibition of platelet-derived growth factor receptor (PDGFr) autophosphorylation; assay type: functional
# Sequence of Platelet-derived growth factor receptor beta (P05622 whole entry): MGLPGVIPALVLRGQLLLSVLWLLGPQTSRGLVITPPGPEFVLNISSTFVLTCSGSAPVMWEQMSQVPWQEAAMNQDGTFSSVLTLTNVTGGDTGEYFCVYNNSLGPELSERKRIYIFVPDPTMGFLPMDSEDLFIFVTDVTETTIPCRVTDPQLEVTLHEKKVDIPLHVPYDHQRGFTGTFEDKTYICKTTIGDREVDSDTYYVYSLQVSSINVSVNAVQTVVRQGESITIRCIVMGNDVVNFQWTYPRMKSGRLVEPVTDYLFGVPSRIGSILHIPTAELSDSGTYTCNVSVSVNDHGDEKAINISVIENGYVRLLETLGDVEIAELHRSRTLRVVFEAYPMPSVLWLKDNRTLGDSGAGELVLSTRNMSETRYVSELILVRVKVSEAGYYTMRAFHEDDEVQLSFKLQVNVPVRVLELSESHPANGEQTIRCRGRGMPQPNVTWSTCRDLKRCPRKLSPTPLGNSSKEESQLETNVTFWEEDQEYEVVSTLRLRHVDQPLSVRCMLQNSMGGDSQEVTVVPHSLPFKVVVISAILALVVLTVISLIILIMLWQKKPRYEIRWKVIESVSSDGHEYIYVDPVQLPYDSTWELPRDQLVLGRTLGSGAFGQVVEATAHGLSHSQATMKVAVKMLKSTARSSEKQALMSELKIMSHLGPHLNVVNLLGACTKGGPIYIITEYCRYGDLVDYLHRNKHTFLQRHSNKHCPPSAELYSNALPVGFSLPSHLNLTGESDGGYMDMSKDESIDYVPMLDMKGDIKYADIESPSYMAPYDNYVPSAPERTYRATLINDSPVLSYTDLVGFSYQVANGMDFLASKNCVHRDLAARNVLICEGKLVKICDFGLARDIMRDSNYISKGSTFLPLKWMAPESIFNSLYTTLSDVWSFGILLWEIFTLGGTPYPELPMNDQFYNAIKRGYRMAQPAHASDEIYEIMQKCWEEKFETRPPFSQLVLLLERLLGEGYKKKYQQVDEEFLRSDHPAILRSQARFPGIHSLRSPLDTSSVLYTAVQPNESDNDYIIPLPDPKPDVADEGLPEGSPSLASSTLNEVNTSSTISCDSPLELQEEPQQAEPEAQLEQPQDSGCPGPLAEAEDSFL
# How it was run: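 Swiss 3T3 fibroblasts were treated 2 h with a range of compound concentrations, then stimulated 5 min with growth factor. Receptor tyrosine phosphorylation was assessed by cell extraction and western blotting.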
# Colon 26 [5] = experiment: In vivo activity against murine colon 26, weight change after 0.75 mg/kg ip dose at 4 hour intervals 3x a day for 9 days; assay type: functional, Mus musculus; conditions: route intraperitoneal
# How it was run: (§3)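 Murine tumours were maintained by serial transplantation (~30 mg fragments every 2 weeks): B16 in C57BL/6 and colon 26 in BALB/c. They were tested in F1 hosts, B6C3F1 for B16 and CD2F1 for colon 26, weighing 18-22 g. Treatment was ip daily or q4h ×3 for 9 days. Weight change was the difference between mean group weights on the last and first treatment days, from life-span assays.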
# A-431 [6] = experiment: In vivo activity against human A431 epidermoid xenograft, tumor growth delay (T-C) at 9 mg/kg administered subcutaneously for 1-27 days; conditions: route subcutaneous
# MCF7 [7] = experiment: In vivo activity against human MCF-7 xenograft, tumor growth delay (T-C) at 3.0 mg/kg ip dose at 4 hour intervals 3x a day for 5-11 days; conditions: route intraperitoneal
# A-431 [8] = experiment: In vivo activity against human A431 epidermoid xenograft, weight change after 9 mg/kg sc dose for 1-27 days; assay type: functional, organism-based; set-up: dose 9 mg/kg
# How it was run: (§4)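 Nude mice (NCr nu/nu, 18-22 g) bearing sc A431 fragments in the right axilla (day 0) received continuous sc infusion from an Alzet miniosmotic pump implanted under ketamine-xylazine. Pumps were removed or replaced under lidocaine-epinephrine for longer therapy, in 7-day and 27-day studies. Daily dose was the maximum deliverable without significant precipitation. Weight change was taken as the maximum treatment-related loss.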
# A-431 [9] = experiment: In vivo activity against human A431 epidermoid xenograft, weight change after 10 mg/kg sc dose for 9-15 days; assay type: functional; conditions: route subcutaneous; how it was run: as §4
# [10] = biological target: T1, Epidermal growth factor receptor; experiment: Inhibition of epidermal growth factor receptor (EGFr)
# [11] = biological target: Epidermal growth factor receptor (Mus musculus) (UniProt Q01279); experiment: Inhibition of epidermal growth factor receptor (EGFr) autophosphorylation
# Sequence of Epidermal growth factor receptor (Mus musculus) (Q01279 whole entry, looked up): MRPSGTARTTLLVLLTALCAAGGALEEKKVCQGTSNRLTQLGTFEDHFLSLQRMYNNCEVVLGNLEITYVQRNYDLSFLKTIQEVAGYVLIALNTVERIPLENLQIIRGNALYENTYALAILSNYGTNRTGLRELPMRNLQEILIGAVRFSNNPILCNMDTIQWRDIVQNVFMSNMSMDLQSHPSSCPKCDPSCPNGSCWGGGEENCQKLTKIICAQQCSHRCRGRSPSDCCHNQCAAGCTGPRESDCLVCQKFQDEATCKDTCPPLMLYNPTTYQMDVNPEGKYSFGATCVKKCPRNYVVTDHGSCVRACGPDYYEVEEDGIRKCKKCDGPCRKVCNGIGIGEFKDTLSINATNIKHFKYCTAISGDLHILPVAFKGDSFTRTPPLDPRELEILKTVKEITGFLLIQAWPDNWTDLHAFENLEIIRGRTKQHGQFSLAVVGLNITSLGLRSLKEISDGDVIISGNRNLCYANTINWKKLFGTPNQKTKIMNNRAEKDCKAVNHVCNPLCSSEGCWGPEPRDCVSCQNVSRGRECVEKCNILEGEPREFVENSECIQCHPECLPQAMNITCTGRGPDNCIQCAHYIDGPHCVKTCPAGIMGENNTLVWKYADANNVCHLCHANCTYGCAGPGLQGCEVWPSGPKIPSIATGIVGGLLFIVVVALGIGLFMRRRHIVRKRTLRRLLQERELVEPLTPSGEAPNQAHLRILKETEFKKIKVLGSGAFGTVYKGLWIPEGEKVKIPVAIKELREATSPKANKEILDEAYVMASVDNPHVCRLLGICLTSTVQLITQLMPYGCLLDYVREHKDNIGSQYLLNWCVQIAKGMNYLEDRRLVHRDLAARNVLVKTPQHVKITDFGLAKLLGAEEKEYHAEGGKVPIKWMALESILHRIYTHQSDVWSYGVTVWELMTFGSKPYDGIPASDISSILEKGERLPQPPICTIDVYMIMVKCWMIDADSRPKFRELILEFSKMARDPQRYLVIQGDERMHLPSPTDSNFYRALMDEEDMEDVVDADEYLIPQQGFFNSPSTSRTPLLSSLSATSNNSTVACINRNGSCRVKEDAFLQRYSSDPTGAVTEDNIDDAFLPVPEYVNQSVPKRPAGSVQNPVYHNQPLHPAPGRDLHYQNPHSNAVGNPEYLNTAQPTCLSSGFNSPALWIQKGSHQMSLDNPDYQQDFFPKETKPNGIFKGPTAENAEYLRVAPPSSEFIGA
# B16 [12] = experiment: In vivo activity against murine B16 melanoma, percent treated/control tumor mass at 0.75 mg/kg ip dose at 4 hour intervals 3x a day for 9 days; assay type: functional, Mus musculus; conditions: route intraperitoneal; how it was run: as §3
# C6 = experiment: In vivo activity against C6 glioma xenograft, tumor growth delay (T-C, days) at 5 mg/kg ip dose for 9 days; conditions: route intraperitoneal
# Colon 26 [13] = experiment: In vivo activity against murine colon 26, net cell kill at 0.75 mg/kg ip dose at 4 hour intervals 3x a day for 9 days; assay type: functional, Mus musculus; conditions: route intraperitoneal
# How it was run: (§5)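 Colon 26 was passaged in BALB/c mice; tested in CD2F1 mice (18-22 g, randomized) implanted on day 0 ip with counted cells or sc with fragments. Dosing was ip bolus, daily or q4h ×3 daily, by average cage weight. Vehicle was distilled H2O or 10% DMA in 50 mM lactic acid, pH 4.0. Net cell kill = log tumor-burden reduction between first and last treatments.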
# [14] = Inhibition of RNA synthesis; assay type: functional; how it was run: as §1
# B16 [15] = experiment: In vivo activity against murine B16 melanoma, percent treated/control tumor mass at 3.0 mg/kg ip dose for 9 days; assay type: functional, Mus musculus; conditions: route intraperitoneal; how it was run: as §3
# B16 [16] = experiment: In vivo activity against murine B16 melanoma, net cell kill at 0.75 mg/kg administered intraperitoneally at 4 hour intervals 3x a day for 9 days; assay type: functional, Mus musculus; conditions: route intraperitoneal
# How it was run: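 Tumors were passaged in C57BL/6 mice; B6C3F1 mice (18-22 g, randomized) were implanted on day 0 ip with counted tumor cells or sc with fragments. Dosing was ip bolus, daily or q4h ×3 daily, by average cage weight. Vehicle was distilled H2O or 10% DMA in 50 mM lactic acid buffer, pH 4.0. Net cell kill = log reduction in tumor burden between first and last treatments.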
# Colon 26 [17] = experiment: In vivo activity against murine colon 26, percent treated/control tumor mass at 0.75 mg/kg ip dose at 4 hour intervals 3x a day for 9 days; assay type: functional, Mus musculus; conditions: route intraperitoneal; how it was run: as §3
# [18] = biological target: T1, Epidermal growth factor receptor; experiment: Inhibition of epidermal growth factor receptor (EGFr) using peptide substrate; how it was run: as §2
# [19] = biological target: Fibroblast growth factor receptor (Mus musculus, UniProt P21803+Q03142+P16092+Q61851); experiment: Inhibition of fibroblast growth factor (bFGF)-mediated autophosphorylation of FGF-R in Swiss 3T3 mouse fibroblasts; assay type: functional
# How it was run: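 Swiss 3T3 fibroblasts were treated 2 h with a range of compound concentrations, then stimulated for 5 min with growth factor (bFGF). Receptor tyrosine phosphorylation was read by extraction and western blotting.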
# A-431 [20] = experiment: In vivo activity against human A431 epidermoid xenograft, net cell kill at 9 mg/kg administered subcutaneously for 1-27 days; assay type: functional; conditions: route subcutaneous
# How it was run: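 Nude mice (NCr nu/nu), 18-22 g, randomized, implanted sc in the right axilla with serially passaged A431 tumor fragments on day 0. Dosing was by ip bolus or continuous sc Alzet miniosmotic pump infusion, by average cage weight. Vehicle was distilled H2O or 10% DMA in 50 mM lactic acid buffer, pH 4.0, depending on compound. Net cell kill = net log reduction in tumor burden between first and last treatments.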
# Colon 26 [21] = experiment: In vivo activity against murine colon 26, weight change after 1.5 mg/kg ip dose for 9 days; assay type: functional, Mus musculus; conditions: route intraperitoneal; how it was run: as §3
# MCF7 [22] = experiment: In vivo activity against human MCF-7 xenograft, net cell kill at 3.0 mg/kg administered intraperitoneally at 4 hour intervals 3x a day for 5-11 days; assay type: functional; conditions: route intraperitoneal
# How it was run: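 Nude mice (NCr nu/nu), 18-22 g, randomized and implanted on day 0 with serially passaged MCF-7 tumor (sc fragments in right axilla or ip cells). Compound was given ip bolus q4h ×3 daily, by average cage weight. Vehicle was distilled H2O or 10% DMA in 50 mM lactic acid, pH 4.0. Net cell kill = log tumor-burden reduction between first and last treatments.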
# Colon 26 [23] = experiment: In vivo activity against murine colon 26 tumor, net cell kill at 1.5 mg/kg ip dose for 9 days; assay type: functional, Mus musculus; conditions: route intraperitoneal; how it was run: as §5
compound,measurement,setting,value
NC(Cc1c(SSc2[nH]c3ccccc3c2CC(N)C(=O)NCc2ccccc2)[nH]c2ccccc12)C(=O)NCc1ccccc1 (centres undefined),Weight change,MCF7 [1],-0.4 g
same,IC50,[2],0.6 µM
same,Ki,[3],19.4 µM
same,IC50,[4],6.2 µM
same,Weight change,Colon 26 [5],0.8 g
same,T-C,A-431 [6],1 days
same,T-C,MCF7 [7],1 days
same,Weight change,A-431 [8],Weight gain
same,Weight change,A-431 [9],-1.2 g
same,IC50,[10],7.4 µM
same,IC50,[11],> 100 µM
same,T/C,B16 [12],99%
same,T-C,C6,0 days
same,Net cell kill,Colon 26 [13],-0.2 log10
same,IC50,[14],2 µM
same,T/C,B16 [15],100%
same,Net cell kill,B16 [16],-1.3 log10
same,T/C,Colon 26 [17],119%
same,Ki,[18],21.2 µM
same,IC50,[19],2.3 µM
same,Net cell kill,A-431 [20],-0.6 log10
same,Weight change,Colon 26 [21],1.8 g
same,Net cell kill,MCF7 [22],-1.2 log10
same,Net cell kill,Colon 26 [23],-0.3 log10
